The values below come from paper PMC12155403 (RSC Medicinal Chemistry, 2025).

Bounds are passed on as bounds.

One data set concerns MOLT-4 cells. Nature of the data set: MOLT-4 cell viability. In kind it is cell-based. Particulars: for IC50: Homo sapiens, MOLT-4, 48 h, read-out: IC50 (MOLT-4 cells). In outline: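 MOLT-4 (T-ALL) cells, STR-profiled and mycoplasma-negative, were kept at 37 °C in 5% CO2. Between […] and 1 × 10^5 suspension cells were seeded per well and exposed to test compound for 48 h or 72 h. Viability was read with tetrazolium MTS reagent, and IC50 values were calculated from the viability data.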

In data set [1] the target is T1, Bcl-xL (Homo sapiens, UniProt Q07817). The data set is described as follows: Bcl-xL degradation in MOLT-4 cells. The data set is classed as cell-based. In outline:
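MOLT-4 cells (RPMI 1640, 10% FBS, 1% penicillin–streptomycin, 37 °C, 5% CO2) were treated for 16 h across a concentration series, or at 100 nM over a time course. Where stated, cells had 1 μM MG-132 pretreatment for 2 h. Lysates were run on 4–20% Tris-glycine gels and blotted to PVDF, with ECL detection. Band densities were normalised to β-actin, three independent experiments, mean ± SD.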

The subject of another data set is human platelets. The data set is described as follows: Human platelet viability assay. In kind it is cell-based.
A further data set has as its system platelets. The data set is described as follows: In vivo platelet toxicity assay. Particulars: single dose 1.5 mg kg−1, i.p., mice.
The next data set has as its system MOLT-4 xenograft. The data set is described as follows: MOLT-4 T-ALL xenograft mouse model. The data set is classed as in vivo. Particulars: 1.5 mg kg−1, Q4D, i.p., MOLT-4 xenograft mice. In outline: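 MOLT-4 cells (5 × 10^6) in RPMI:Matrigel 1:1 were implanted s.c. in the right flank of 5-week-old CB-17 SCID mice. At mean tumour ~150 mm3, mice were randomised (n = 6 per group) to vehicle or 1.5 mg kg−1 i.p. every 4 days. The vehicle was 50% Phosal 50 PG, 45% Miglyol 810 N and 5% polysorbate 80. Calipers were used twice weekly, volume = (L × W2) × 0.5.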

Data set [2] addresses T1, Bcl-xL. Nature of the data set: Bcl-xL levels in human platelets. In kind it is cell-based. Particulars: 48 h.
In a further data set the test system is SCLC cell lines. Nature of the data set: Viability of a panel of SCLC cell lines. The data set is classed as cell-based. Particulars: 72 h. The method in brief:
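SCLC lines came from the NCI-Navy Medical Oncology supply, with H146 from ATCC. Stocks were STR-profiled and mycoplasma-negative, kept at 37 °C and 5% CO2.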

The test system of data set [3] is PARP and caspase-3 cleavage. Nature of the data set: Western blot of cleaved PARP and cleaved caspase-3 in MOLT-4 cells. In kind it is cell-based. Particulars: 16 h. The method in brief: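 MOLT-4 cells were treated for 16 h across a concentration series. Lysates were immunoblotted (4–20% Tris-glycine gels, PVDF, 5% milk/TBST block, primary antibody overnight at 4 °C, HRP secondary, ECL) for cleaved PARP and cleaved caspase-3. Full-length PARP was detected by stripping and reprobing the membrane. Bands were normalised to β-actin.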
For orientation: A western blot detects proteins with antibodies after separation by electrophoresis.

The next data set relates to NCI-H146 cells. Particulars: read-out: IC50 (NCI-H146 cells); NCI-H146 SCLC cells; earlier work; cited from earlier work.

T1 sequence (Q07817 whole entry): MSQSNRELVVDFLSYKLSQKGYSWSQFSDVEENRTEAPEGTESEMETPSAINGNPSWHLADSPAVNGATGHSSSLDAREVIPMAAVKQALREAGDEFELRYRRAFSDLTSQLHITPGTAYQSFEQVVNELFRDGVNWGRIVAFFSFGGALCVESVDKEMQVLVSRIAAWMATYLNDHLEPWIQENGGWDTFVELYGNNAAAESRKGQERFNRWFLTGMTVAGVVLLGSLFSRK

`CN(CCOCCOCCOCCCc1cccc2c1CN(C1CCC(=O)NC1=O)C2=O)CC[C@H](CSc1ccccc1)Nc1ccc(S(=O)(=O)NC(=O)c2ccc(N3CCN(CC4=C(c5ccc(Cl)cc5)CCC(C)(C)C4)CC3)cc2)cc1S(=O)(=O)C(F)(F)F` (stereo partly shown) [4b]: in the data set with MOLT-4 cells, the half-inhibitory concentration (IC50) was determined as 4.5 nM. As for `CN(CCOCCOCCN1CCN(c2cccc3c2C(=O)N(C2CCC(=O)NC2=O)C3=O)CC1)CC[C@H](CSc1ccccc1)Nc1ccc(S(=O)(=O)NC(=O)c2ccc(N3CCN(CC4=C(c5ccc(Cl)cc5)CCC(C)(C)C4)CC3)cc2)cc1S(=O)(=O)C(F)(F)F` (stereo partly shown) [2d], the IC50 with MOLT-4 cells came to 10.6 nM. Moreover, in the data set with MOLT-4 cells (vs 2b, MOLT-4 cells), the “fold weaker cellular activity than 2b” value stood at 2 fold. In the case of `CN(CCOCCOCCOCCCc1ccc2c(c1)CN(C1CCC(=O)NC1=O)C2=O)CC[C@H](CSc1ccccc1)Nc1ccc(S(=O)(=O)NC(=O)c2ccc(N3CCN(CC4=C(c5ccc(Cl)cc5)CCC(C)(C)C4)CC3)cc2)cc1S(=O)(=O)C(F)(F)F` (stereo partly shown) [PZ671], the concentration for half-maximal inhibition (IC50) with MOLT-4 cells was 1.3 nM. Moreover, the “fold improved cellular activity against MOLT-4 cells compared to XZ739” value in the data set with MOLT-4 cells (vs XZ739, listed as 5b) was 8 fold. For the same compound, at Bcl-xL [1] (MOLT-4 cells, 100 nM), the “time to almost complete Bcl-xL degradation” value came out at 4 h and the “time to significantly reduced Bcl-xL protein levels” value is on record as no more than 2 h. Moreover, the “Bcl-xL degradation after proteasome inhibitor pretreatment” value at Bcl-xL [1] (MOLT-4 cells, pretreatment with 1 μM MG-132 for 2 h) is on record as “blocked”. In addition, on Bcl-xL [1] (vs XZ739, MOLT-4 cells), the “fold enhanced degradation potency against Bcl-xL compared to XZ739” value is given as roughly 6 fold. For the same compound, the “selectivity for MOLT-4 cells over platelets” value with human platelets stood at 25 fold. In the data set on human platelets (vs XZ739), the “fold decrease in selectivity for MOLT-4 cells over platelets compared to XZ739” value was roughly 5 fold. For the same compound, in the data set with platelets, the platelet count recovery entry is “rapid recovery observed from the second day onward”. Further, in the data set with MOLT-4 xenograft, the tumor growth entry is given as “markedly suppressed the tumor growth”. Moreover, the “concentration at which Bcl-xL is degraded in human platelets” value at Bcl-xL [2] is “above 1 μM”. The “cell killing potency in SCLC cell lines compared to XZ739” value with SCLC cell lines is on record as “more potent than XZ739”. Moreover, in [3], the “PARP and caspase-3 cleavage” value was “dose-dependently increased”. In the case of `CC1(C)CCC(c2ccc(Cl)cc2)=C(CN2CCN(c3ccc(C(=O)NS(=O)(=O)c4ccc(N[C@H](CCN(CCOCCOCCOCCNc5cccc6c5C(=O)N(C5CCC(=O)NC5=O)C6=O)C5CCC5)CSc5ccccc5)c(S(=O)(=O)C(F)(F)F)c4)cc3)CC2)C1` (stereo partly shown) [1e], the IC50 with MOLT-4 cells is 330 nM. Consider `CN(CCOCCOCCOCC#Cc1ccc2c(c1)C(=O)N(C1CCC(=O)NC1=O)C2=O)CC[C@H](CSc1ccccc1)Nc1ccc(S(=O)(=O)NC(=O)c2ccc(N3CCN(CC4=C(c5ccc(Cl)cc5)CCC(C)(C)C4)CC3)cc2)cc1S(=O)(=O)C(F)(F)F` (stereo partly shown) [3a], for which, in the data set on MOLT-4 cells, the half-inhibitory concentration (IC50) came out at 14.3 nM. In the data set on MOLT-4 cells (vs C4-substituted 2b), the “fold reduced potency against MOLT-4 cells compared to 2b” value is roughly 3 fold. In the case of `Cc1ncsc1-c1ccc([C@H](C)NC(=O)[C@@H]2C[C@@H](O)CN2C(=O)[C@@H](NC(=O)CCCCCC(=O)N2CCN(CC[C@H](CSc3ccccc3)Nc3ccc(S(=O)(=O)NC(=O)c4ccc(N5CCN(CC6=C(c7ccc(Cl)cc7)CCC(C)(C)C6)CC5)cc4)cc3S(=O)(=O)C(F)(F)F)CC2)C(C)(C)C)cc1` [DT2216], in the data set on NCI-H146 cells, the IC50 is 278 nM.

In the case of `CC1(C)CCC(c2ccc(Cl)cc2)=C(CN2CCN(c3ccc(C(=O)NS(=O)(=O)c4ccc(N[C@H](CCN(CCOCCOCCOCCNc5cccc6c5C(=O)N(C5CCC(=O)NC5=O)C6=O)C5COC5)CSc5ccccc5)c(S(=O)(=O)C(F)(F)F)c4)cc3)CC2)C1` (stereo partly shown) [1f], the IC50 with MOLT-4 cells amounted to 397 nM. As to `CC1(C)CCC(c2ccc(Cl)cc2)=C(CN2CCN(c3ccc(C(=O)NS(=O)(=O)c4ccc(N[C@H](CCN(CCOCCOCCOCCNc5cccc6c5C(=O)N(C5CCC(=O)NC5=O)C6=O)C5CCCCC5)CSc5ccccc5)c(S(=O)(=O)C(F)(F)F)c4)cc3)CC2)C1` (stereo partly shown) [1i], the IC50 with MOLT-4 cells was greater than 1000 nM. The same measure, in the same setting: then `CN(CCOCCOCCOCCOc1cccc2c1C(=O)N(C1CCC(=O)NC1=O)C2=O)CC[C@H](CSc1ccccc1)Nc1ccc(S(=O)(=O)NC(=O)c2ccc(N3CCN(CC4=C(c5ccc(Cl)cc5)CCC(C)(C)C4)CC3)cc2)cc1S(=O)(=O)C(F)(F)F` (stereo partly shown) [2a], with 10.4 nM. The same measure, in the same setting: then `CN(CCOCCOCCN1CCC(CCc2cccc3c2C(=O)N(C2CCC(=O)NC2=O)C3=O)CC1)CC[C@H](CSc1ccccc1)Nc1ccc(S(=O)(=O)NC(=O)c2ccc(N3CCN(CC4=C(c5ccc(Cl)cc5)CCC(C)(C)C4)CC3)cc2)cc1S(=O)(=O)C(F)(F)F` (stereo partly shown) [2f], with 45.5 nM. Still for that read-out and setting: with `CN(CCOCCOCCOCC#Cc1ccc2c(c1)CN(C1CCC(=O)NC1=O)C2=O)CC[C@H](CSc1ccccc1)Nc1ccc(S(=O)(=O)NC(=O)c2ccc(N3CCN(CC4=C(c5ccc(Cl)cc5)CCC(C)(C)C4)CC3)cc2)cc1S(=O)(=O)C(F)(F)F` (stereo partly shown) [5a] the figure was 2.1 nM. Take `CN(CCOCCOCCOCC#Cc1cccc2c1C(=O)N(C1CCC(=O)NC1=O)C2=O)CC[C@H](CSc1ccccc1)Nc1ccc(S(=O)(=O)NC(=O)c2ccc(N3CCN(CC4=C(c5ccc(Cl)cc5)CCC(C)(C)C4)CC3)cc2)cc1S(=O)(=O)C(F)(F)F` (stereo partly shown) [2b]: the concentration for half-maximal inhibition (IC50) in the data set with MOLT-4 cells amounted to 5.2 nM. In the data set with MOLT-4 cells (vs 2a), the “fold increase in potency against MOLT-4 cells compared to 2a” value is 2 fold. In the case of `CN(CCOCCOCCN1CCC(C#Cc2cccc3c2C(=O)N(C2CCC(=O)NC2=O)C3=O)CC1)CC[C@H](CSc1ccccc1)Nc1ccc(S(=O)(=O)NC(=O)c2ccc(N3CCN(CC4=C(c5ccc(Cl)cc5)CCC(C)(C)C4)CC3)cc2)cc1S(=O)(=O)C(F)(F)F` (stereo partly shown) [2e], in the data set with MOLT-4 cells, the IC50 was 36.1 nM. For the same compound, in the data set on MOLT-4 cells (vs 2d, MOLT-4 cells), the “fold reduced activity compared to 2d” value was roughly 4 fold. As for `CC1(C)CCC(c2ccc(Cl)cc2)=C(CN2CCN(c3ccc(C(=O)NS(=O)(=O)c4ccc(N[C@H](CCN5CCOCC5)CSc5ccccc5)c(S(=O)(=O)C(F)(F)F)c4)cc3)CC2)C1` [ABT-263, navitoclax, reference compound], in the data set with MOLT-4 cells, the IC50 was 202 nM. As for `CC1(C)CCC(c2ccc(Cl)cc2)=C(CN2CCN(c3ccc(C(=O)NS(=O)(=O)c4ccc(N[C@H](CCN(CCOCCOCCOCCNc5cccc6c5C(=O)N(C5CCC(=O)NC5=O)C6=O)CC5CCC5)CSc5ccccc5)c(S(=O)(=O)C(F)(F)F)c4)cc3)CC2)C1` (stereo partly shown) [1g], the half-inhibitory concentration (IC50) in the data set with MOLT-4 cells turned out to be 326 nM. On the same count and under the same terms, then `CN(CCOCCOCCOCCCc1ccc2c(c1)C(=O)N(C1CCC(=O)NC1=O)C2=O)CC[C@H](CSc1ccccc1)Nc1ccc(S(=O)(=O)NC(=O)c2ccc(N3CCN(CC4=C(c5ccc(Cl)cc5)CCC(C)(C)C4)CC3)cc2)cc1S(=O)(=O)C(F)(F)F` (stereo partly shown) [3b], with 4.3 nM; and `CC1(C)CCC(c2ccc(Cl)cc2)=C(CN2CCN(c3ccc(C(=O)NS(=O)(=O)c4ccc(N[C@H](CCNCCOCCOCCOCCNc5cccc6c5C(=O)N(C5CCC(=O)NC5=O)C6=O)CSc5ccccc5)c(S(=O)(=O)C(F)(F)F)c4)cc3)CC2)C1` (stereo partly shown) [1a], with 59.7 nM. The same measure, in the same setting: with `CC1(C)CCC(c2ccc(Cl)cc2)=C(CN2CCN(c3ccc(C(=O)NS(=O)(=O)c4ccc(N[C@H](CCN(CCOCCOCCOCCNc5cccc6c5C(=O)N(C5CCC(=O)NC5=O)C6=O)C5CC5)CSc5ccccc5)c(S(=O)(=O)C(F)(F)F)c4)cc3)CC2)C1` (stereo partly shown) [1d] the figure was 297 nM. Still for that read-out and setting: then `CN(CCOCCOCCOCCCc1cccc2c1C(=O)N(C1CCC(=O)NC1=O)C2=O)CC[C@H](CSc1ccccc1)Nc1ccc(S(=O)(=O)NC(=O)c2ccc(N3CCN(CC4=C(c5ccc(Cl)cc5)CCC(C)(C)C4)CC3)cc2)cc1S(=O)(=O)C(F)(F)F` (stereo partly shown) [2c], with 6.2 nM; and `CCN(CCOCCOCCOCCNc1cccc2c1C(=O)N(C1CCC(=O)NC1=O)C2=O)CC[C@H](CSc1ccccc1)Nc1ccc(S(=O)(=O)NC(=O)c2ccc(N3CCN(CC4=C(c5ccc(Cl)cc5)CCC(C)(C)C4)CC3)cc2)cc1S(=O)(=O)C(F)(F)F` (stereo partly shown) [1b], with 52.8 nM; and `CN(CCOCCOCCOCC#Cc1cccc2c1CN(C1CCC(=O)NC1=O)C2=O)CC[C@H](CSc1ccccc1)Nc1ccc(S(=O)(=O)NC(=O)c2ccc(N3CCN(CC4=C(c5ccc(Cl)cc5)CCC(C)(C)C4)CC3)cc2)cc1S(=O)(=O)C(F)(F)F` (stereo partly shown) [4a], with 4.1 nM.

The IC50 is the concentration at which inhibition is half-maximal.
